According to ChEMBL document CHEMBL2401625, “Synthesis and evaluation of pharmacological properties of some new xanthone derivatives with piperazine moiety” (Bioorg Med Chem Lett, 2013):
Active and inactive are the calls of the source. No cut-off for these calls is given here.

Assays:
[1] = molecular target: 5-hydroxytryptamine receptor 6 (Homo sapiens, UniProt P50406); test: Displacement of [3H]LSD from human 5HT6 receptor expressed in HEK293 cells after 1 hr; type: cell-based
[2] = molecular target: T1, 5-hydroxytryptamine receptor 1A (Homo sapiens, UniProt P08908); test: Displacement of [3H]8-OH-DPAT from human 5HT1A receptor expressed in HEK293 cells after 1 hr; type: cell-based
T1 sequence (P08908 whole entry): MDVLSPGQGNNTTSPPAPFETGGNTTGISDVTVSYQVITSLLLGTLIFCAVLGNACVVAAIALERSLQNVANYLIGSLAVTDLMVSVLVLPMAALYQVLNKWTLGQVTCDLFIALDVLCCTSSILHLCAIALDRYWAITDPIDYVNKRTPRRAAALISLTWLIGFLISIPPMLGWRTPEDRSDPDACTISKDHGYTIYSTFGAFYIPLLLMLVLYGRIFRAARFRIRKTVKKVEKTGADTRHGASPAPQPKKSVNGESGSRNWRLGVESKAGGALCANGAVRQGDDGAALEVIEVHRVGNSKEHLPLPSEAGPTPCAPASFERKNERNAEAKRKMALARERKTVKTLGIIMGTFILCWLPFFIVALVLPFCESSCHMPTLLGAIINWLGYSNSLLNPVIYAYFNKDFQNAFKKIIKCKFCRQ

[3] = molecular target: 5-hydroxytryptamine receptor 7 (Homo sapiens, UniProt P34969); test: Displacement of [3H]5-CT from human 5HT7b receptor expressed in HEK293 cells after 1 hr; type: cell-based
[4] = molecular target: T2, Adrenergic receptor alpha-1 (Rattus norvegicus, UniProt P15823+P23944+P43140); test: Displacement of [3H]prazosin from alpha1-adrenergic receptor in rat cerebral cortex after 30 mins by scintillation counting; type: tissue-based
T2 sequence (P15823 whole entry): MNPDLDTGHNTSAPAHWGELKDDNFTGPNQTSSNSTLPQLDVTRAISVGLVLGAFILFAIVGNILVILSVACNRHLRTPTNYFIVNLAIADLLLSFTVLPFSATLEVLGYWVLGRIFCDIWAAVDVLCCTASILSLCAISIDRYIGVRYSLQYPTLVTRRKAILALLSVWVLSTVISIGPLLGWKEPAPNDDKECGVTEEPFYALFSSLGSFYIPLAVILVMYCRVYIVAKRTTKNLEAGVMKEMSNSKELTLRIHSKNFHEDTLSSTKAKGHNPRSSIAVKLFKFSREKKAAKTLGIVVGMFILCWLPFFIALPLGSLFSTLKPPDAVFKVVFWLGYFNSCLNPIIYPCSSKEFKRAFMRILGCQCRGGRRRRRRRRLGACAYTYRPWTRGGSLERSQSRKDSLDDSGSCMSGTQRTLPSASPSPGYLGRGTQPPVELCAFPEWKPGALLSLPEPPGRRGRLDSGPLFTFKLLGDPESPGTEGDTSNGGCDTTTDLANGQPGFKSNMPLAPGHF
T2 sequence (P23944 whole entry): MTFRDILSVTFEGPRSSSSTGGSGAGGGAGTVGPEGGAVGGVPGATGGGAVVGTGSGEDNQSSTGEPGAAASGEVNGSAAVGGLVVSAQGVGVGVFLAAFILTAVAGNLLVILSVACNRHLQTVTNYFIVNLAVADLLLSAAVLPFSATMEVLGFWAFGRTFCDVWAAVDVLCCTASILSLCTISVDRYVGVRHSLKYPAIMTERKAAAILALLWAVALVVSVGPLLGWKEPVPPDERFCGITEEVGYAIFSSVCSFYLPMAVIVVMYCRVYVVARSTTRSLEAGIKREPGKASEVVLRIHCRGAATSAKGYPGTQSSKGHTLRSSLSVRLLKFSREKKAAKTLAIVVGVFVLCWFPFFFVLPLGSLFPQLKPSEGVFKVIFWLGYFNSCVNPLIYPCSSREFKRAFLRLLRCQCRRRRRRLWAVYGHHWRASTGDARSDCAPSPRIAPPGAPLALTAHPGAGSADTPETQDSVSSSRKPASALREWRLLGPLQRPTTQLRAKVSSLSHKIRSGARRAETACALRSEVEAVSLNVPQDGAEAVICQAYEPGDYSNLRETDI
T2 sequence (P43140 whole entry): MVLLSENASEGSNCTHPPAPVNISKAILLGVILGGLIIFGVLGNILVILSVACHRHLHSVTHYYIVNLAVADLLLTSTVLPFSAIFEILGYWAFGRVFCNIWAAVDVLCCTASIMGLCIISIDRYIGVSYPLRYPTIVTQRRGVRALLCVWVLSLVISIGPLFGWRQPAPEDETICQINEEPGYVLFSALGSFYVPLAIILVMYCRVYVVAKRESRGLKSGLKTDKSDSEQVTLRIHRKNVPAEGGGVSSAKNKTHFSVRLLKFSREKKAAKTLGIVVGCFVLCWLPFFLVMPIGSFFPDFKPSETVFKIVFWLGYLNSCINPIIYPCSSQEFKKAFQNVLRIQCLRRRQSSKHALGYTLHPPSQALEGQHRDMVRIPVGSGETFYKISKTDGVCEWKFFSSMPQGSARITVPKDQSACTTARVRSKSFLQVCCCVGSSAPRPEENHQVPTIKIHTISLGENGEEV
In short: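 Radioligand binding on rat brain tissue membranes, run in 96-well format. [3H]prazosin was used for α1 (n = 2) and [3H]CGP-12177 for β1 (n = 2). Ki was calculated by the Cheng–Prusoff equation.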

Mus musculus [5] = test: Anticonvulsant activity in CF1 mouse assessed as protection against subcutaneous metrazole-induced seizures at 30 mg/kg, ip after 4 hrs; type: functional, organism-based; design: dose 30 mg/kg
In short: (§1)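 Mice given compound i.p. at 30, 100 or 300 mg/kg and tested 0.5 or 4 h after dosing. Seizures were induced by maximal electroshock (MES) or subcutaneous metrazole (ScMet). Prevention of seizures counts as protection. Result is recorded as number of animals protected over number tested.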

Mus musculus [6] = test: Anticonvulsant activity in CF1 mouse assessed as protection against maximal electroshock-induced seizures at 100 mg/kg, ip after 0.5 hrs; type: functional, organism-based; design: dose 100 mg/kg; in short: as §1
Mus musculus [7] = test: Anticonvulsant activity in CF1 mouse assessed as protection against subcutaneous metrazole-induced seizures at 300 mg/kg, ip after 4 hrs; type: functional, organism-based; design: dose 300 mg/kg; in short: as §1
Mus musculus [8] = test: Anticonvulsant activity in CF1 mouse assessed as protection against maximal electroshock-induced seizures at 30 mg/kg, ip after 0.5 hrs; type: functional, organism-based; design: dose 30 mg/kg; in short: as §1
Mus musculus [9] = test: Neurotoxicity in CF1 mouse assessed as minimal motor impairment at 30 mg/kg, ip after 4 hrs by rotorod test; type: toxicity, organism-based; design: dose 30 mg/kg, route intraperitoneal; conditions: in vivo
In short: (§2)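 Rotarod neurotoxicity screen in mice dosed i.p. at 30, 100 or 300 mg/kg, read 0.5 or 4 h after dosing. The animal must stay on a rod rotating at 6 rpm without falling, measured 3 times within 1 min. A fall counts as minimal motor impairment. Result is recorded as impaired animals over animals used.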

Mus musculus [10] = test: Anticonvulsant activity in CF1 mouse assessed as protection against maximal electroshock-induced seizures at 300 mg/kg, ip after 0.5 hrs; type: functional, organism-based; design: dose 300 mg/kg; in short: as §1
Mus musculus [11] = test: Anticonvulsant activity in CF1 mouse assessed as protection against maximal electroshock-induced seizures at 300 mg/kg, ip after 4 hrs; type: functional, organism-based; design: dose 300 mg/kg; in short: as §1
Rattus norvegicus [12] = organism: Rattus norvegicus; test: Displacement of [3H]CGP-12177 from beta1-adrenergic receptor in rat cerebral cortex at 50 uM after 60 mins by scintillation counting; type: tissue-based
Mus musculus [13] = test: Anticonvulsant activity in CF1 mouse assessed as protection against subcutaneous metrazole-induced seizures at 100 mg/kg, ip after 4 hrs; type: functional, organism-based; design: dose 100 mg/kg; in short: as §1
Mus musculus [14] = test: Anticonvulsant activity in CF1 mouse assessed as protection against subcutaneous metrazole-induced seizures at 30 mg/kg, ip after 0.5 hrs; type: functional, organism-based; design: dose 30 mg/kg; in short: as §1
Mus musculus [15] = test: Neurotoxicity in CF1 mouse assessed as minimal motor impairment at 100 mg/kg, ip after 4 hrs by rotorod test; type: toxicity, organism-based; design: dose 100 mg/kg, route intraperitoneal; conditions: in vivo; in short: as §2
Mus musculus [16] = test: Anticonvulsant activity in CF1 mouse assessed as protection against subcutaneous metrazole-induced seizures at 300 mg/kg, ip after 0.5 hrs; type: functional, organism-based; design: dose 300 mg/kg; in short: as §1
Mus musculus [17] = test: Neurotoxicity in CF1 mouse assessed as minimal motor impairment at 30 mg/kg, ip after 0.5 hrs by rotorod test; type: toxicity, organism-based; design: dose 30 mg/kg, route intraperitoneal; conditions: in vivo; in short: as §2
Mus musculus [18] = test: Anticonvulsant activity in CF1 mouse assessed as protection against subcutaneous metrazole-induced seizures at 100 mg/kg, ip after 0.5 hrs; type: functional, organism-based; design: dose 100 mg/kg; in short: as §1
Mus musculus [19] = test: Anticonvulsant activity in CF1 mouse assessed as protection against maximal electroshock-induced seizures at 30 mg/kg, ip after 4 hrs; type: functional, organism-based; design: dose 30 mg/kg; in short: as §1
Mus musculus [20] = test: Anticonvulsant activity in CF1 mouse assessed as protection against maximal electroshock-induced seizures at 100 mg/kg, ip after 4 hrs; type: functional, organism-based; design: dose 100 mg/kg; in short: as §1
Mus musculus [21] = test: Neurotoxicity in CF1 mouse assessed as minimal motor impairment at 100 mg/kg, ip after 0.5 hrs by rotorod test; type: toxicity, organism-based; design: dose 100 mg/kg, route intraperitoneal; conditions: in vivo; in short: as §2
Mus musculus [22] = test: Neurotoxicity in CF1 mouse assessed as minimal motor impairment at 300 mg/kg, ip after 4 hrs by rotorod test; type: toxicity, organism-based; design: dose 300 mg/kg, route intraperitoneal; conditions: in vivo; in short: as §2
Rattus norvegicus [23] = test: Neurotoxicity in Sprague-Dawley rat assessed as minimal motor impairment at 30 mg/kg, po after 4 hrs by rotorod test; conditions: in vivo
Rattus norvegicus [24] = test: Neurotoxicity in Sprague-Dawley rat assessed as minimal motor impairment at 30 mg/kg, po after 2 hrs by rotorod test; conditions: in vivo
Rattus norvegicus [25] = test: Neurotoxicity in Sprague-Dawley rat assessed as minimal motor impairment at 30 mg/kg, po after 0.5 hrs by rotorod test; conditions: in vivo
Rattus norvegicus [26] = test: Neurotoxicity in Sprague-Dawley rat assessed as minimal motor impairment at 30 mg/kg, po after 1 hr by rotorod test; conditions: in vivo
Mus musculus [27] = test: Neurotoxicity in CF1 mouse assessed as minimal motor impairment at 300 mg/kg, ip after 0.5 hrs by rotorod test; type: toxicity, organism-based; design: dose 300 mg/kg, route intraperitoneal; conditions: in vivo; in short: as §2
Rattus norvegicus [28] = test: Neurotoxicity in Sprague-Dawley rat assessed as minimal motor impairment at 30 mg/kg, po after 0.25 hrs by rotorod test; conditions: in vivo
[29] = Displacement of [3H]CGP-12177 from beta1-adrenergic receptor in rat cerebral cortex after 60 mins by scintillation counting; type: tissue-based
In short: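 Radioligand binding on rat brain tissue membranes, run in 96-well format. Ki was calculated by the Cheng–Prusoff equation.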

Sequence of 5-hydroxytryptamine receptor 6 (P50406 whole entry): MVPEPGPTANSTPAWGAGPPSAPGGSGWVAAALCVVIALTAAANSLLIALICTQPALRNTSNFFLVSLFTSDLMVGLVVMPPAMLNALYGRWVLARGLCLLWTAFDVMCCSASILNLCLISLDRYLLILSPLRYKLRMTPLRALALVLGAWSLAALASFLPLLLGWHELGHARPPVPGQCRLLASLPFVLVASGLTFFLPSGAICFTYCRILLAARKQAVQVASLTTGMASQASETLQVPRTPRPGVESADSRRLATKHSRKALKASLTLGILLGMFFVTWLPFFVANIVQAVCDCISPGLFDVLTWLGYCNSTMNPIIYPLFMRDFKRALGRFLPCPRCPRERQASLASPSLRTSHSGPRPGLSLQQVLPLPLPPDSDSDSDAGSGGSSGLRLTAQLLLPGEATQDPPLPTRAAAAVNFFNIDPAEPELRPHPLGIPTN
Sequence of 5-hydroxytryptamine receptor 7 (P34969 whole entry): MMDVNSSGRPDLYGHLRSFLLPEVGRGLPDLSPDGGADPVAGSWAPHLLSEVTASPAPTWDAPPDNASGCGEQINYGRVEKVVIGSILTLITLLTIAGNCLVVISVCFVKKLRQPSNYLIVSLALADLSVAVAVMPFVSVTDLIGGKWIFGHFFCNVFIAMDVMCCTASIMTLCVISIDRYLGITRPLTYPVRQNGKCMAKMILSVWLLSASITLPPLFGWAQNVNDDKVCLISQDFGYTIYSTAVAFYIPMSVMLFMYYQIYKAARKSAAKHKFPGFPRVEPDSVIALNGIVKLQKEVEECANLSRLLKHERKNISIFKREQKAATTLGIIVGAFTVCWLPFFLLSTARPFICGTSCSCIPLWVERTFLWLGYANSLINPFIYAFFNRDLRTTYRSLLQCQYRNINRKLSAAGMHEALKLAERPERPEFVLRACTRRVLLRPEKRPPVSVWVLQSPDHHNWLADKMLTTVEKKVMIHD

SMILES | Ki [1] | Ki [2] | Ki [3] | Ki [4] | Activity (Mus musculus [9]) | Activity (Mus musculus [15]) | Activity (Mus musculus [17]) | Activity (Mus musculus [22]) | Activity (Mus musculus [27]) | also measured
COc1ccc2c(=O)c3cc(CN4CCN(C)CC4)ccc3oc2c1.Cl.Cl | 19.1 µM | 15.8 µM | 17 µM | 0.49 µM |  |  |  |  |  | 
COc1ccc2c(=O)c3cc(CN4CCN(C)CC4)ccc3oc2c1 |  |  |  |  | Non-toxic | Non-toxic | Non-toxic |  | Toxic | Activity (Rattus norvegicus [23]): Non-toxic; Activity (Rattus norvegicus [24]): Non-toxic; Activity (Rattus norvegicus [25]): Non-toxic; Activity (Rattus norvegicus [26]): Non-toxic; Activity (Rattus norvegicus [28]): Non-toxic
COc1ccc2c(=O)c3cc(CN4CCN(c5ccccc5OC)CC4)ccc3oc2c1 |  |  |  |  | Non-toxic | Non-toxic | Non-toxic | Non-toxic | Non-toxic | 

Further lines, with some results ahead:

Ki [1] | Ki [2] | Ki [3] | Ki [4] | SMILES | Activity (Mus musculus [9]) | Activity (Mus musculus [15]) | Activity (Mus musculus [17]) | Activity (Mus musculus [22]) | Activity (Mus musculus [27]) | also measured
9.36 µM | 0.024 µM | 0.195 µM | 0.17 µM | COc1ccc2c(=O)c3cccc(CN4CCN(c5ccccc5OC)CC4)c3oc2c1.Cl | Non-toxic | Non-toxic | Non-toxic | Non-toxic |  | Activity (Mus musculus [5]): inactive; Activity (Mus musculus [6]): inactive; Activity (Mus musculus [7]): inactive; Activity (Mus musculus [8]): inactive; Activity (Mus musculus [10]): inactive; Activity (Mus musculus [11]): inactive; inhibition (Rattus norvegicus [12]): inactive; Activity (Mus musculus [13]): inactive; Activity (Mus musculus [14]): inactive; Activity (Mus musculus [16]): inactive; Activity (Mus musculus [18]): inactive; Activity (Mus musculus [19]): inactive; Activity (Mus musculus [20]): inactive; Activity (Mus musculus [21]): Non-toxic
5.94 µM | 0.117 µM | 0.426 µM | 3.66 µM | COc1ccccc1N1CCN(Cc2ccc3oc4ccccc4c(=O)c3c2)CC1.Cl |  |  |  |  |  | Ki [29]: > 10 µM
